Reference: ChEMBL document CHEMBL1122754, “Synthesis and evaluation of (17 alpha,20E)-21-[125I]iodo-19-norpregna-1,3,5(10),20-tetraene-3,17 -diol and (17 alpha,20E)-21-[125I]iodo-11 beta-methoxy-19-norpregna-1,3,5(10),20-tetraene-3,17-diol (17 alpha-(iodovinyl)estradiol derivatives) as high specific activity potential radiopharmaceuticals” (J Med Chem, 1984)
Values joined by “and” are separate entries in the source; they are usually repeats but may differ in a detail not shown here. Equal values may be shown once.

Experiments:
[1] = tested on: Rattus norvegicus; experiment: In vivo distribution of the drug in uterus was determined at 1 hr following injection of five microcurics of the radiolabeled [125 I] compound in rats; type: ADME, organism-based
Procedure, shortened: (§1)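 Immature female Sprague-Dawley rats (20–25 days old) given 3–5 μCi of the ¹²⁵I-radioligand into the femoral vein; killed by cervical dislocation at 1, 2 or 3 h. Uterus blotted free of blood, 10–30-mg samples weighed. Heparinized blood centrifuged, 20-μL plasma samples taken. Gamma counting, dpm by absolute counting method. Expressed as percent dose/gram tissue; uterus/plasma ratio from these values.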

[2] = tested on: Rattus norvegicus; experiment: In vivo distribution of the drug in uterus/plasma was determined at 2 hr following injection of five microcurics of the radiolabeled [125 I] compound in rats; type: ADME, organism-based; procedure, shortened: as §1
[3] = tested on: Rattus norvegicus; experiment: (§2) In vivo distribution of the drug in uterus/plasma was determined at 3h following injection of five microcurics of the radiolabeled [125 I] compound in rats; type: ADME, organism-based; conditions: other tissue; procedure, shortened: as §1
[4] = tested on: Rattus norvegicus; experiment: In vivo distribution of the drug in plasma was determined at 1 hr following injection of five microcurics of the radiolabeled [125 I] compound in rats; type: ADME, organism-based; procedure, shortened: as §1
[5] = tested on: Rattus norvegicus; experiment: In vivo distribution of the drug in uterus was determined at 2 hr following injection of five microcurics of the radiolabeled [125 I] compound in rats; type: ADME, organism-based; procedure, shortened: as §1
[6] = organism: Rattus norvegicus; experiment: Specific activity and expressed as Ci/mmol; type: functional
[7] = tested on: Rattus norvegicus; experiment: In vivo distribution of the drug in plasma was determined at 3h following injection of five microcurics of the radiolabeled [125 I] compound in rats; type: ADME, organism-based; procedure, shortened: as §1
[8] = tested on: Rattus norvegicus; experiment: In vivo distribution of the drug in uterus was determined at 3h following injection of five microcurics of the radiolabeled [125 I] compound in rats; type: ADME, organism-based; procedure, shortened: as §1
[9] = tested on: Rattus norvegicus; experiment: In vivo distribution of the drug in uterus/plasma was determined at 1 hr following injection of five microcurics of the radiolabeled [125 I] compound in rats; type: ADME, organism-based; procedure, shortened: as §1
[10] = tested on: Rattus norvegicus; experiment: In vivo distribution of the drug in plasma was determined at 2 hr following injection of five microcurics of the radiolabeled [125 I] compound in rats; type: ADME, organism-based; procedure, shortened: as §1
[11] = tested on: Rattus norvegicus; experiment: In vivo effect when coinjected with estradiol (50 ug) in immature rat plasma (after 1 hr); type: functional
[12] = tested on: Rattus norvegicus; experiment: In vivo effect when coinjected with estradiol (50 ug) in immature rat muscle (after 1 hr); type: functional, Muscle tissue
[13] = tested on: Rattus norvegicus; experiment: In vivo effect when coinjected with estradiol (50 ug) in immature rat liver (after 1 hr); type: functional
[14] = tested on: Rattus norvegicus; experiment: In vivo effect when coinjected with estradiol (50 ug) in immature rat uterus (after 1 hr); type: functional
[15] = tested on: Rattus norvegicus; experiment: as §2; type: ADME, organism-based; conditions: other tissue; remark: listed apart in the source
Procedure, shortened: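 Female Sprague-Dawley rats aged 20–25 days received 3–5 µCi of the [125I] radioligand via the femoral vein and were killed by cervical dislocation at 1, 2 and 3 h. Uterus was blotted free of blood, and 10–30 mg samples were weighed. Heparinized blood was centrifuged, and 20 µL plasma samples were taken. Samples were gamma-counted, with dpm found by absolute counting. Values are % dose/g, and the uterus/plasma ratio was derived from them.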

C[C@]12CC[C@@H]3c4ccc(O)cc4CC[C@H]3[C@@H]1CC[C@@]2(O)/C=C/[125I]
Distribution [1]: 5.89% | uterus/plasma ratio [2]: 5 | uterus/plasma ratio [3]: 9.7 | Distribution [4]: 1.09% | Distribution [5]: 0.96% | Specific activity [6]: 2200 Ci mM-1 and 2152 Ci mM-1 | Distribution [7]: 0.113% | Distribution [8]: 1.1% | uterus/plasma ratio [9]: 5.5 | Distribution [10]: 0.192%

CO[C@H]1C[C@@]2(C)[C@@H](CC[C@@]2(O)/C=C/[125I])[C@@H]2CCc3cc(O)ccc3[C@H]21
Dose [11]: 0.34% | Distribution [1]: 8.18% | uterus/plasma ratio [2]: 68.3 | Dose [12]: 1.29% | Distribution [4]: 0.28% | Distribution [5]: 17.2% | Distribution [7]: 0.24% | Distribution [8]: 15.9% | uterus/plasma ratio [9]: 29 | Dose [13]: 4.52% | Distribution [10]: 0.25% | Dose [14]: 1.25% | uterus/plasma ratio [15]: 66.3
